Here are results for two molecules from paper PMC7067668 (Journal of biological inorganic chemistry : JBIC : a …, 2019).

One data set concerns B16F10 cells. The experiment in a line: Cell uptake and internalization. It counts as cell-based, mouse. As to conditions: co-incubation with 10 μg unlabeled LLP2A-PEG4 per well, n = 3. The essentials: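 Radiotracer uptake in B16F10 cells, grown in DMEM with 10% FBS at 37°C, 5% CO2, seeded at 200,000 cells/well 24 h before. Cells were rinsed with HBSS, then given DMEM with 0.1% BSA and 1 mM Mn²⁺ plus ~74 kBq/well Al¹⁸F- or ⁶⁸Ga-labeled test compound, with or without 10 μg/well unlabeled peptide. Sampling was at 0.5, 1, 2 h (⁶⁸Ga) or up to 4 h (¹⁸F). Cells were PBS-washed and gamma-counted.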

The test system of another data set is B16F10 xenografts. Nature of the data set: Micro-PET imaging, B16F10 xenografts. It counts as in vivo, mouse. As to conditions: co-injection of 100 μg unlabeled LLP2A-PEG4; 4 mice per group. The method, boiled down: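 Female C57BL/6 mice bore subcutaneous right-shoulder B16F10 grafts (one million cells). They received intravenous Al¹⁸F- or ⁶⁸Ga-labeled test compound, 5.5–7.4 MBq (100–200 pmol), co-injected with 100 μg unlabeled peptide. Static small-animal PET was acquired under 2% isoflurane at 0.5, 1, 2 h p.i. (plus 4 h for ¹⁸F).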

Data set [1] has as its system mice bearing B16F10 xenografts. The experiment in a line: Ex vivo biodistribution. As to conditions: n = 5; for liver uptake: i.v. 5.5–7.4 MBq (100–200 pmol). The data set is classed as in vivo, mouse. The method, boiled down: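 Female C57BL/6 mice (four weeks old) carried subcutaneous right-shoulder B16F10 grafts (one million cells in PBS). Radiolabeled test compound was injected intravenously at 5.5–7.4 MBq (100–200 pmol), with or without 100 μg unlabeled peptide. Mice were sacrificed at 0.5, 1, 2 h p.i. (4 h for the ¹⁸F tracer). Organs and tumor were weighed and gamma-counted, expressed as %ID/g, n = 5.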

For the next data set, the system named is A375 xenografts. Nature of the data set: Micro-PET imaging, VLA-4-negative A375 xenografts. The data set is classed as in vivo, mouse. Conditions: BALB/c nude mice, 0.5 h, 1 h, 2 h p.i., 5.5–7.4 MBq. The essentials:
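Female BALB/c nude mice carried subcutaneous right-shoulder A375 (VLA-4-negative) grafts of one million cells in PBS. ⁶⁸Ga-labeled test compound was injected intravenously at 5.5–7.4 MBq (100–200 pmol). Static small-animal PET was acquired under 2% isoflurane anesthesia at 0.5, 1 and 2 h p.i.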

The structures appear in SMILES notation. Starred links: 1 amine or outer side, 2 acyl side, 3 side chain; linkers in the order of their positions; H or OH if unused. Non-standard residues stand in square brackets, D forms with d. Residues, ends and D or L forms follow the SMILES beside them. *: point of attachment. NOTA(2S-Bn(4-NHCS)) = O=C(O)CN1CCN(CC(=O)O)C[C@H](Cc2ccc(NC(=S)*)cc2)N(CC(=O)O)CC1; NH(CH2CH2O)4CH2CO = O=C(COCCOCCOCCOCCN[*:1])[*:2]; Acryloyl(3-(3-pyridyl),E) = O=C(/C=C/c1cccnc1)*; X1 = O=C(Cc1ccc(N[*:1])cc1)[*:2]; Aad = N[C@@H](CCCC(=O)O)C(=O)O; NH(2-Me-phenyl) = Cc1ccccc1N*; Ac6c = NC1(C(=O)O)CCCCC1; CO = O=C([*:1])[*:2]

Turning to `Cc1ccccc1NC(=O)Nc1ccc(CC(=O)N[C@@H](CCCCNC(=O)/C=C/c2cccnc2)C(=O)N[C@@H](CCCC(=O)O)C(=O)NC2(C(=O)NCCOCCOCCOCCOCC(=O)N[C@@H](CCCCNC(=S)Nc3ccc(C[C@H]4CN(CC(=O)O)CCN(CC(=O)O)CCN4CC(=O)O)cc3)C(N)=O)CCCCC2)cc1` [Al^18F-NOTA-PEG4-LLP2A] ({NH(2-Me-phenyl)-CO}-[X1]K(Acryloyl(3-(3-pyridyl),E))[Aad][Ac6c][NH(CH2CH2O)4CH2CO]K(NOTA(2S-Bn(4-NHCS)))-NH2), the “reduction of cell uptake by blocking dose” value with B16F10 cells is given as 61.7%. Further, the “activity accumulation in B16F10 xenografts with blocking agent (PET)” value with B16F10 xenografts is “significantly reduced”.

`Cc1ccccc1NC(=O)Nc1ccc(CC(=O)N[C@@H](CCCCNC(=O)/C=C/c2cccnc2)C(=O)N[C@@H](CCCC(=O)O)C(=O)NC2(C(=O)NCCOCCOCCOCCOCC(=O)N[C@@H](CCCCNC(=S)Nc3ccc(C[C@H]4CN(CC(=O)O)CCN(CC(=O)O)CCN4CC(=O)O)cc3)C(N)=O)CCCCC2)cc1` [^68Ga-NOTA-PEG4-LLP2A, metal not drawn] ({NH(2-Me-phenyl)-CO}-[X1]K(Acryloyl(3-(3-pyridyl),E))[Aad][Ac6c][NH(CH2CH2O)4CH2CO]K(NOTA(2S-Bn(4-NHCS)))-NH2): the “reduction of cell uptake by blocking dose” value in the data set on B16F10 cells is on record as 79.2%. For the same molecule, in data set [1] (0.5 h p.i., B16F10 tumor mice), the bone uptake stood at 5.75 ± 2.04 %ID/g. Besides, the tumor uptake in data set [1] (0.5 h p.i.) is given as 6.77 ± 1.77 %ID/g. For the same molecule, the liver uptake amounted to 15.3 ± 1.7 %ID/g in data set [1] (1 h p.i., B16F10 tumor mice) and 8.0 ± 0.8 %ID/g in data set [1] (2 h p.i., B16F10 tumor mice). Also, the results for the tumor-to-blood ratio in data set [1] (1 h p.i.) and in data set [1] (2 h p.i.) were 3.3 ± 0.5 and 7.3 ± 0.6, respectively. The same molecule displayed a colon uptake in data set [1] (2 h p.i., B16F10 tumor mice) of 2.1 ± 0.2 %ID/g. The molecule further gave a kidney uptake in data set [1] (2 h p.i., B16F10 tumor mice) of 4.5 ± 0.3 %ID/g. Moreover, in the data set on B16F10 xenografts, the “activity accumulation in B16F10 xenografts with blocking agent (PET)” value is reported as “significantly reduced”. Also, in the data set on A375 xenografts, the “accumulation in VLA-4-negative A375 xenografts (PET)” value was “did not show specific accumulation”.
